Screens: PubChem BioAssay, several laboratories
Only some compounds are listed: those with a hit (about 2% of all), similar ones and a draw of the others.
zVAD death inh: inhibitors of zVAD-triggered necroptosis, primary screen, L929 cells; L929 zVAD necroptosis rescue, ATP luminescence, 24 h; with zVAD 60 µM; viability rescue, % at 10 µM; actives 0.38% (n = 220,000); AID 1377, 2008;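 active means activation, scaled between plate controls, above about 75%, limit read from the data; inactive means activation under that limit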
Lipid droplet: inhibitors of hepatocyte lipid droplet formation, primary screen, imaging, high-throughput imaging, BODIPY stain; AID 1656, 2009; AML12 mouse hepatocytes, oleate lipid droplets; inhibition, % at 6.5 µM; actives 0.4% (n = 240,000);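 active means lipid droplet intensity inhibited by at least 50%, with more than 500 cells counted; inconclusive means wells with under 300 cells, treated as cytotoxic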
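Technique: fluorescence imaging, 20x objective, two fields per well / Assay system: AML12 hepatocytes (mouse) / Measure: % inhibition of lipid droplet signal / Doses: 6.5 µM single-point dosing / Incubation: overnight exposure / Reagent: 100 µM oleic acid challenge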
RBBP9 inh: human RBBP9 inhibitors, primary screen, biochemical, fluorescence polarization, FP-Rh probe, HTS. Serine hydrolase RBBP9 (Homo sapiens), O75884. recombinant RBBP9. inhibition, % at 7.94 µM. actives 0.2% (n = 220,000). AID 1515, 2009;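 active means inhibition above the campaign mean of all tested compounds plus 3 SD, cut at about 14% in these data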
Target sequence (O75884 whole entry, looked up): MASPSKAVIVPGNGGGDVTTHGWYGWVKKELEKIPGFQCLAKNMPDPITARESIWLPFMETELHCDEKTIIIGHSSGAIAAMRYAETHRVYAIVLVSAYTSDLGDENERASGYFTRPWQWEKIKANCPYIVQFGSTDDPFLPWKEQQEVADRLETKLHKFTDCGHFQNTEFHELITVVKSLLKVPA
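Measured by – fluorescence polarization · Test system – RBBP9 protein · Input – 2.5 µM RBBP9 dispensing solution, before mixing · Measure – percent inhibition from mP, scaled between DMSO and no-protein wells · Benchmarks – DMSO-treated enzyme wells and wells lacking RBBP9 · Times – preincubation 30 min plus labeling 45 min at 25 °C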
PfM18AAP inh: PfM18AAP inhibitors, malaria aminopeptidase, primary screen, biochemical, QFRET, recombinant enzyme | M18 aspartyl aminopeptidase (Plasmodium falciparum 3D7) | H-Glu-NHMec fluorogenic cleavage | inhibition, % at 7.35 µM | actives 1.2% (n = 290,000);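 active means inhibition above the campaign mean inhibition over all tested compounds plus 3 SD, cut at about 28% in these data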
TNF death inh: inhibitors of TNF-alpha triggered necroptosis, primary screen, cell-based, Jurkat FADD-/-, single concentration. Jurkat FADD-/- TNF necroptosis rescue, ATP luminescence, 24 h; 0 = TNF only, 100 = no-TNF cells. activation (protection from cell death), % at 10 µM. actives 0.068% (n = 220,000). AID 463075, 2010;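 active means activation, meaning protection from cell death, of at least 50% relative to plate controls; inactive means activation below 50%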;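 further: necroptosis triggered by 40 ng/mL TNF-alpha added together with compound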
TbHK1 inh: Trypanosoma brucei hexokinase 1 inhibitors, primary screen, biochemical, G6PDH-coupled NADH absorbance, MLSCN library; recombinant TbHK1, G6PDH-coupled NADH A340; actives 0.11% (n = 220,000); inhibition, % at 10 µM; hexokinase 1 [Trypanosoma brucei];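 active means inhibition of 50% or more in the single-dose primary screen; inactive means inhibition below 50%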
Of the large screens only hits and unclear results are named; the others gave an inactive call.

CC(=O)c1cccc(NC(=S)NC(=O)CC(C)(C)C)c1	none (no result: Lipid droplet)
O=C(NNC(=O)c1ccccc1O)c1cccc(Br)c1	PfM18AAP inh 30 (no result: zVAD death inh, Lipid droplet, RBBP9 inh, TNF death inh, TbHK1 inh)
CCN1CC(CN(C)Cc2cn(-c3ccc(C)cc3)nc2-c2cccc(C)c2)CC1=O (stereo unspecified)	none
O=[N+]([O-])c1ccc(NCc2ccccc2)nc1	TNF death inh 75.9
O=C1CSC(=S)N1/N=C/c1cc(Br)ccc1O	PfM18AAP inh 35 (no result: zVAD death inh, RBBP9 inh, TNF death inh, TbHK1 inh)
Cc1[nH]c2ccccc2c1C(=O)COC(=O)c1ccc([N+](=O)[O-])s1	none
Fc1ccccc1Nc1nc2c(s1)CCc1ccccc1-2	PfM18AAP inh 42.3
COc1ccccc1NS(=O)(=O)c1cc(C(=O)N2CC(C)CC(C)C2)ccc1C (stereo unspecified)	none
CN(Cc1nc(Cc2ccccc2F)no1)Cc1cccc2ncccc12	none
Cc1ccc(-n2c(Cn3c(C)nc4ccccc43)n[nH]c2=S)cc1	PfM18AAP inh 33
CC1(C)CC(=O)C=C(NNC(=O)c2ccccc2)C1	PfM18AAP inh 41 (no result: zVAD death inh)
Cc1ccc(NC(=S)NNc2ncc(C(F)(F)F)cc2Cl)c(C)c1	PfM18AAP inh 28
C[C@]12CC[C@@H]3c4cc(O)c(O)cc4CC[C@H]3[C@@H]1CC[C@@H]2O	RBBP9 inh 24, PfM18AAP inh 67 (no result: zVAD death inh, TNF death inh, TbHK1 inh)
CC(C)=NNc1nc2c(c(=O)[nH]c(=O)n2C)n1CCc1ccccc1	none
O=c1/c(=C/c2ccc(O)c([N+](=O)[O-])c2)sc2nc3ccccc3n12	TbHK1 inh 78
Nc1nc(=S)c2ncn(C3CCCC3)c2[nH]1	PfM18AAP inh 36
CC1CC(C)CN(C(=O)CSc2nnc(-c3ccc(Cl)cc3)o2)C1 (stereo unspecified)	zVAD death inh 83 (no result: Lipid droplet)
O=C(Cn1cnc2ccc(Br)cc2c1=O)c1cccs1	TNF death inh 74 (no result: Lipid droplet)
O=C(COC(=O)c1ccc2ncsc2c1)NC(=O)c1ccccc1	PfM18AAP inh 31
COC(=O)CSC1=C(C#N)C(c2ccc(C)cc2)C2=C(CCCC2=O)N1 (stereo unspecified)	PfM18AAP inh 30 (no result: Lipid droplet)
Cc1nc(N)sc1-c1csc(Nc2cccc(C(=O)O)c2)n1	PfM18AAP inh 29 (no result: zVAD death inh, RBBP9 inh, TNF death inh, TbHK1 inh)
CCN1/C(=C/C=C/c2oc3ccc(-c4ccccc4)cc3[n+]2CC)Oc2ccc(-c3ccccc3)cc21	Lipid droplet 120, TbHK1 inh 101
O=c1c2[nH]c3ccccc3c2ncn1C1CCCCC1	none (no result: Lipid droplet)
O=c1/c(=C\c2cccnc2)sc2nc3ccccc3n12	none
Cc1cc(=O)oc2c(C)c(OC3CCCCC3=O)ccc12 (stereo unspecified)	none (no result: zVAD death inh, Lipid droplet, RBBP9 inh, TNF death inh, TbHK1 inh)
Cc1cccc(C(=O)NC2CCN(C(=O)NCc3ccccc3)CC2)c1	none (no result: zVAD death inh, RBBP9 inh, TNF death inh, TbHK1 inh)
Cc1ccc(-c2nc(SCC(=O)N(C)c3c(N)n(Cc4ccccc4)c(=O)[nH]c3=O)n[nH]2)cc1	none (no result: zVAD death inh, RBBP9 inh, TNF death inh, TbHK1 inh)
CCOC(=O)/C(C)=N/Nc1nc(-c2ccc(NC(C)=O)cc2)cs1	none
N#C/C(=C\c1ccc2c(c1)OCO2)C(N)=S	PfM18AAP inh 32
O=C(NCc1c(Cl)cccc1Cl)c1ccc2nnsc2c1	TNF death inh 58
c1ccc2c(c1)Nc1cc3ccccc3cc1S2	none
O=C1N/C(=N\N=C\c2ccccn2)SC1Cc1cccc(SC(F)F)c1 (stereo unspecified)	zVAD death inh 82 (no result: Lipid droplet)
C=C(C)CN1CCN(S(=O)(=O)c2ccc(C)c(N(C)S(=O)(=O)c3ccc(C)cc3)c2C)CC1	none
COc1ccc(/C=C/C(=O)Oc2cc(O)cc(O)c2)cc1	none
CCN1CCN(c2nc(C)nc3c2sc(=S)n3C)CC1	PfM18AAP inh 34
CCOC(=O)NC1(NCc2ccccc2)Oc2ccccc2O1	PfM18AAP inh 54.2
CCCN(CC1CC1)C(=O)CSc1nnc(-c2cc(-c3cccs3)nc3ccccc23)o1	none
CC(C)CCNC(=O)C(CC(C)C)N(Cc1ccc2c(c1)OCO2)C(=O)c1snc(C(N)=O)c1N (stereo unspecified)	none
Cc1c(Cl)cccc1NC(=O)CSc1nncn1-c1ccccn1	none (no result: zVAD death inh, RBBP9 inh, TNF death inh, TbHK1 inh)
O=Cc1cc2ccccc2nc1SCCCF	none (no result: Lipid droplet)
Cc1c(Cl)c(=O)n2c(=O)c(Cl)c(C)n12	none
Cc1nc2nc(SCC(N)=O)[nH]c2cc1Br	none
CCc1ccccc1-n1c(-c2ccncc2)n[nH]c1=S	PfM18AAP inh 30 (no result: Lipid droplet)
O=C(NC1CCN(Cc2ccccc2)CC1)c1ccc2c(c1)[nH]c(=O)n2Cc1ccc(F)cc1	none
CC(=O)Nc1ccc(Nc2nc(-c3cc4ccccc4oc3=O)cs2)cc1	none (no result: zVAD death inh, RBBP9 inh, TNF death inh, TbHK1 inh)
O=C(NNc1ccnc2cc(Cl)ccc12)C1CCCCC1	none
CCCCNc1cc(NC(C)=O)cc2cc(OC)c(OC)cc12	PfM18AAP inh 28.1 (no result: Lipid droplet)
COc1ccc(NC(=O)COC(=O)CCc2ccccc2)c(OC)c1	none (no result: zVAD death inh, RBBP9 inh, TNF death inh, TbHK1 inh)
O=C(COC(=O)/C=C/c1ccccc1)NCc1ccc(Cl)cc1	none
Cc1ccccc1OCC(=O)Nc1ccncc1	none (no result: zVAD death inh, RBBP9 inh, TNF death inh, TbHK1 inh)
Cn1ccc(C(=O)Nc2sc3c(c2C(N)=O)CCCCC3)n1	PfM18AAP inh 38 (no result: zVAD death inh, RBBP9 inh, TNF death inh, TbHK1 inh)
O=[N+]([O-])c1ccc(NNC(=S)Nc2ccc(F)cc2)cc1	PfM18AAP inh 29
Cc1sc(N)c(C#N)c1C	PfM18AAP inh 37
N#CC(C#N)=C1C=CC=CN1/C(=C\c1ccco1)C(=O)c1ccc(Br)cc1	TNF death inh 62
O=C1CSC(=S)N1N1C(=O)c2cccc([N+](=O)[O-])c2C1=O	PfM18AAP inh 43.3
Cn1c(=O)[nH]c(=O)c2c1nc(N/N=C/C(Br)=C/c1ccccc1)n2CCO	PfM18AAP inh 30 (no result: Lipid droplet)
Cc1ccc(N=Nc2c(O)n(CN3CCOCC3)c3ccccc23)cc1	zVAD death inh 85.2 (no result: Lipid droplet)
O=C(Nc1ccc(NC(=O)N2CCN(c3ccccc3O)CC2)cc1)N1CCN(c2ccccc2O)CC1	PfM18AAP inh 29 (no result: zVAD death inh, RBBP9 inh, TNF death inh, TbHK1 inh)
COc1ccc(OCC(=O)Nc2nc3c(s2)CCCC3)cc1	none (no result: zVAD death inh, RBBP9 inh, TNF death inh, TbHK1 inh)
COc1cccc(S(=O)(=O)NCc2ccc(C(=O)Nc3ccc(Cl)c(Cl)c3)cc2)c1	none
CC(N=Cc1cc([N+](=O)[O-])ccc1O)c1ccccc1 (stereo unspecified)	none
COc1ccccc1CNC(=O)[C@@H](NC(=O)C1CCN(C(=O)[C@@H]2CCCN2C(=O)OC(C)(C)C)CC1)C(C)C	none (no result: zVAD death inh, Lipid droplet, RBBP9 inh, TNF death inh, TbHK1 inh)
